Measured values published in ChEMBL document CHEMBL2150886, “Synthesis of [3β-acetoxy-urs-12-en-28-oyl]-1-monoglyceride and investigation on its anti tumor effects against BGC-823” (Bioorg Med Chem, 2011).
Active and inactive are the calls of the source. No cut-off for these calls is given here.

How the values were obtained:
Mus musculus [1] = test: Toxicity in human BGC823 cells xenografted nude mouse assessed as body weight changes at 30 mg/kg, iv treated on day 1 post tumor implant (reference value: 19.69 +/- 1.21 grams); format: organism-based, BGC-823; parameters: dose 30 mg/kg, route intravenous; settings: in vivo
How it was run: (§1)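 Nude mice (male, 5 weeks, 18–22 g) carried subcutaneous BGC-823 xenografts from 1 × 10⁷ cells. Dosing started at about 200 mm³ tumour volume, with eight mice per group. Each dose was 0.2 mL given iv; the saline control received 0.9% saline. Body weight was recorded on days 1, 4, 7, 10, 13 and 16 of treatment and reported as mean ± SD, n = 8.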

BGC-823 [2] = test: Antitumor activity against human BGC823 cells xenografted in nude mouse assessed as reduction in tumor volume at 6 mg/kg, iv dosed 5 times; format: functional; parameters: scale not given: the % may be the effect or the level left
How it was run: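 Male nude mice (5 weeks, 18–22 g) inoculated subcutaneously with 1 × 10⁷ BGC-823 cells. At about 200 mm³ tumours, animals were randomised into four groups of eight. Each received 0.2 mL iv by tail vein; controls got 0.9% saline. Tumour volume was measured daily as 0.5 × length × width²; tumours were weighed at the end. Values are mean ± SD, n = 8.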

HT-29 = test: Cytotoxicity against human HT-29 cells incubated for 48 hrs by MTT assay; format: functional, cell-based; settings: HT-29, 48 h
How it was run: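 Cells were grown in RPMI-1640 with 10% heat-inactivated FCS at 37 °C under 5% CO₂, seeded at 5 × 10³ per well and left 24 h. Compounds in DMSO were diluted in medium to 0.5% final DMSO; controls received 0.5% DMSO. Exposure was 24–72 h, followed by MTT for 4 h, formazan dissolved in DMSO, and A570. Six wells per sample; IC₅₀ taken at 50% inhibition; ≥3 repeats.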

BGC-823 [3] = test: Cell cycle arrest in human BGC823 cells assessed as accumulation of cells at subG0/G1 phase at 20 uM incubated for 24 hrs by propidium iodide staining based flow cytometry (Rvb= 0.66%); format: functional
How it was run: (§2)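 BGC-823 cells were exposed to 20 µM for 24, 48 or 72 h, or to 10, 20 or 40 µM for 48 h. About 10⁶ cells were harvested and stained with propidium iodide using a cell cycle kit, then analysed by flow cytometry. Percentages were read for sub-G0/G1, G0/G1, S and G2/M. Each experiment was run at least three times; mean ± SD.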

Mus musculus [4] = test: Toxicity in human BGC823 cells xenografted nude mouse assessed as body weight changes at 6 mg/kg, iv treated on day 1 post tumor implant (reference value: 19.69 +/- 1.21 grams); format: organism-based, BGC-823; parameters: dose 6 mg/kg, route intravenous; settings: in vivo
BGC-823 [5] = test: Cell cycle arrest in human BGC823 cells assessed as accumulation of cells at subG0/G1 phase at 40 uM incubated for 24 to 72 hrs by propidium iodide staining based flow cytometry (Rvb= 0.66%); format: functional
BGC-823 [6] = test: Induction of apoptosis in human BGC823 cells assessed as increase in caspase 3 activity at 20 uM incubated for 48 hrs relative to untreated control; format: functional
How it was run: (§3)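 BGC-823 cells were exposed to 0, 10 or 20 µM for 48 h, detached with trypsin/EDTA and washed in cold PBS. About 10⁶ cells were lysed, and the lysate was incubated 1 h with Ac-DEVD-pNA, with cleavage read at 405 nm. Activity was normalised to Bradford protein and expressed relative to the untreated control. Mean ± SD of three independent experiments.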

Mus musculus [7] = test: Toxicity in human BGC823 cells xenografted nude mouse assessed as body weight changes at 30 mg/kg, iv treated 5 times on day 1, 4, 7, 10 and day 13 post tumor implant (reference value: 20.21 +/- 1.83 grams); format: organism-based, BGC-823; parameters: dose 30 mg/kg, route intravenous; settings: in vivo; how it was run: as §1
BGC-823 [8] = test: Induction of apoptosis in human BGC823 cells assessed as increase in caspase 3 activity at 10 uM incubated for 48 hrs relative to untreated control; format: functional; how it was run: as §3
BGC-823 [9] = test: Induction of apoptosis in human BGC823 cells assessed as increase in caspase 3 activity at 10 to 20 uM incubated for 48 hrs; format: functional, cell-based; how it was run: as §3
Mus musculus [10] = test: Toxicity in human BGC823 cells xenografted nude mouse assessed as body weight changes at 30 mg/kg, iv treated 2 times on day 1 and day 4 post tumor implant (reference value: 20.58 +/- 1.35 grams); format: organism-based, BGC-823; parameters: dose 30 mg/kg, route intravenous; settings: in vivo; how it was run: as §1
BGC-823 [11] = test: Cell cycle arrest in human BGC823 cells assessed as accumulation of cells at subG0/G1 phase at 20 uM incubated for 48 hrs by propidium iodide staining based flow cytometry (Rvb= 0.66%); format: functional; how it was run: as §2
Mus musculus [12] = test: Toxicity in human BGC823 cells xenografted nude mouse assessed as body weight changes at 6 mg/kg, iv treated 2 times on day 1 and day 4 post tumor implant (reference value: 20.58 +/- 1.35 grams); format: organism-based, BGC-823; parameters: dose 6 mg/kg, route intravenous; settings: in vivo; how it was run: as §1
BGC-823 [13] = test: Induction of apoptosis in human BGC823 cells assessed as early apoptotic cell population at 20 uM by annexinV/propidium iodide staining (reference value: 1.9%); format: functional
Mus musculus [14] = test: Toxicity in human BGC823 cells xenografted nude mouse assessed as body weight changes at 6 mg/kg, iv treated 4 times on day 1, 4, 7 and 10 post tumor implant (reference value: 20.54 +/- 1.45 grams); format: organism-based, BGC-823; parameters: dose 6 mg/kg, route intravenous; settings: in vivo; how it was run: as §1
Mus musculus [15] = test: Toxicity in human BGC823 cells xenografted nude mouse assessed as body weight changes at 6 mg/kg, iv treated 3 times on day 1, day 4 and day 7 post tumor implant (reference value: 20.79 +/- 1.29 grams); format: organism-based, BGC-823; parameters: dose 6 mg/kg, route intravenous; settings: in vivo; how it was run: as §1
BGC-823 [16] = test: Induction of apoptosis in human BGC823 cells assessed as early apoptotic cell population at 30 uM by annexinV/propidium iodide staining (reference value: 1.9%); format: functional
BGC-823 [17] = test: Induction of apoptosis in human BGC823 cells assessed as viable cell population at 10 uM by annexinV/propidium iodide staining (reference value: 95.5%); format: functional
Mus musculus [18] = test: Toxicity in human BGC823 cells xenografted nude mouse assessed as body weight changes at 30 mg/kg, iv treated 5 times on day 1, 4, 7, 10, 13 and day 16 post tumor implant (reference value: 20.12 +/- 1.52 grams); format: organism-based, BGC-823; parameters: dose 30 mg/kg, route intravenous; settings: in vivo; how it was run: as §1
BGC-823 [19] = test: Induction of apoptosis in human BGC823 cells assessed as necrotic damaged cell population at 20 uM by annexinV/propidium iodide staining (reference value: 0.5%; format: functional
BGC-823 [20] = test: Induction of apoptosis in human BGC823 cells assessed as viable cell population at 40 uM by annexinV/propidium iodide staining (reference value: 95.5%); format: functional
BGC-823 [21] = test: Cell cycle arrest in human BGC823 cells assessed as accumulation of cells at subG0/G1 phase at 20 uM incubated for 72 hrs by propidium iodide staining based flow cytometry (Rvb= 0.66%); format: functional; how it was run: as §2
BGC-823 [22] = test: Induction of apoptosis in human BGC823 cells assessed as viable cell population at 20 uM by annexinV/propidium iodide staining (reference value: 95.5%); format: functional
BGC-823 [23] = test: Induction of apoptosis in human BGC823 cells assessed as induction of DNA fragmentation at 10 to 40 uM incubated for 48 hrs by alkaline comet assay; format: functional, cell-based
How it was run: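 Alkaline comet assay on about 10⁵ BGC-823 cells after 48 h at 37 °C with 10, 20 or 40 µM. Cells with diffuse fan-like tails and small heads were scored as apoptotic; large defined heads with minimal DNA diffusion were scored as normal.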

## CC(=O)O[C@H]1CC[C@]2(C)[C@H]3CC=C4[C@@H]5[C@@H](C)[C@H](C)CC[C@]5(C(=O)OCC(O)CO)CC[C@@]4(C)[C@]3(C)CC[C@H]2C1(C)C (some centres undefined)
Mus musculus [1]
  Activity: 19.26 g
BGC-823 [2]
  Activity: 29.3%
HT-29
  IC50: 18.4 µM
BGC-823 [3]
  Activity: 3.71%
Mus musculus [4]
  Activity: 19.21 g
BGC-823 [5]
  Activity: 96.13%
BGC-823 [6]
  fold change (FC): 3.65
Mus musculus [7]
  Activity: 19.69 g
BGC-823 [8]
  fold change (FC): 2.54
BGC-823 [9]
  Activity: Active
Mus musculus [10]
  Activity: 19.61 g
BGC-823 [11]
  Activity: 7.91%
Mus musculus [12]
  Activity: 20.66 g
BGC-823 [13]
  Activity: 19.4%
Mus musculus [14]
  Activity: 20.03 g
Mus musculus [15]
  Activity: 20.13 g
BGC-823 [16]
  Activity: 45.1%
BGC-823 [17]
  Activity: 92.7%
Mus musculus [18]
  Activity: 19.57 g
BGC-823 [19]
  Activity: 0.1%
BGC-823 [20]
  Activity: 2%
BGC-823 [21]
  Activity: 13.63%
BGC-823 [22]
  Activity: 72.2%
BGC-823 [23]
  Activity: Dose-dependent effect
